Tests used:
[1] = target: Carbonic anhydrase 1 (Homo sapiens) (UniProt P00915); assay: Activation of human Carbonic anhydrase I, using histamine as standard
[2] = target: T1, Carbonic anhydrase 4 (Bos taurus) (UniProt Q95323); assay: Bovine Carbonic anhydrase IV activity using histamine as standard
T1 sequence (whole entry): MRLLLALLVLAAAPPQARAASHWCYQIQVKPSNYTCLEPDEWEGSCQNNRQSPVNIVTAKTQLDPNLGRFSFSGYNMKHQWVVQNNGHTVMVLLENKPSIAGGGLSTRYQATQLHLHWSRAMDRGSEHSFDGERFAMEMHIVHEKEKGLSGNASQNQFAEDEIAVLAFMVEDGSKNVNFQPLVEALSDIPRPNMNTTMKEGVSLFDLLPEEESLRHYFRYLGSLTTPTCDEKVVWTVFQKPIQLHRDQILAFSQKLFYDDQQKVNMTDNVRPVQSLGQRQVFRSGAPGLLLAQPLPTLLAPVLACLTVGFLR
How it was run: (§1)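 Esterase assay: initial rates of 4-nitrophenyl acetate hydrolysis read at 400 nm, pH 7.40, 25 °C, substrate 2×10^-2 to 1×10^-6 M. Enzymes were recombinant human CA I (25 nM) and CA II (7 nM) expressed in E. coli BL21(DE3), and CA IV (33 nM) isolated from bovine lung microsomes. Activator and enzyme were preincubated 15 min at room temperature. Non-enzymatic hydrolysis was subtracted. KA is the mean of at least three determinations.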

[3] = target: Carbonic anhydrase 2 (Homo sapiens) (UniProt P00918); assay: […] of human Carbonic anhydrase II, using histamine as standard
How it was run: as §1

Homo sapiens [4] = organism: Homo sapiens; assay: Ex vivo carbonic anhydrase activation was measured after 60 min of incubation of lysed human erythrocyte; format: functional; parameters: concentration or dose not given beside the values
How it was run: (§2)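 Washed fresh human erythrocytes (Tris pH 7.40, 5 mM) were lysed in distilled water, then the supernatant was incubated with 5 μM activator at 37 °C for 30 or 60 min. CA activity (hCA I + hCA II) was read by esterase assay with 4-nitrophenyl acetate. Activity without activator was set as 100%; values are mean of n = 3.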

Homo sapiens [5] = organism: Homo sapiens; assay: Ex vivo carbonic anhydrase activation was measured after 30 min of incubation of lysed human erythrocyte; format: functional; parameters: concentration or dose not given beside the values
How it was run: as §2

Sequence of Carbonic anhydrase 1 (Homo sapiens) (P00915 2-261 limits assumed): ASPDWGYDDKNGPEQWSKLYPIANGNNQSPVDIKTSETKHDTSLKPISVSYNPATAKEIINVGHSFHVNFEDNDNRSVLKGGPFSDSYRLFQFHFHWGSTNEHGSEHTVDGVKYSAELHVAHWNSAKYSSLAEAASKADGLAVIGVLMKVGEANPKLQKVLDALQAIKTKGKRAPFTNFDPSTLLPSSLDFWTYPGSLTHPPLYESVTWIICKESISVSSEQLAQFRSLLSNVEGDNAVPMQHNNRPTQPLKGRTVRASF

SMILES	KA [1]	KA [2]	KA [3]	CA activity (Homo sapiens [4])	CA activity (Homo sapiens [5])
Cc1cc(C)[n+](-c2ncc[nH]2)c(-c2ccccc2)c1	0.36 µM	0.975 µM	59 µM		
CCCCc1cc(-c2ccccc2)cc(CCCC)[n+]1-c1nn[n-]n1	1.8 µM	6.8 µM	145 µM		
CCCc1cc(-c2ccccc2)cc(CCC)[n+]1-c1cc[nH]n1	1.35 µM	1.2 µM	75 µM		
CCc1cc(-c2ccccc2)cc(CC)[n+]1-c1nn[n-]n1	0.064 µM	0.055 µM	1.23 µM		
CCCCc1cc(-c2ccccc2)cc(-c2ccccc2)[n+]1-c1cc[nH]n1	5.64 µM	> 50 µM	> 150 µM		
Cc1cc(C(C)C)[n+](-c2ncc[nH]2)c(C(C)C)c1	0.024 µM	0.008 µM	0.13 µM		
NCCc1c[nH]cn1 [HISTAMINE]	2.1 µM	41 µM	125 µM	130%	121%
Cc1cc(-c2ccccc2)cc(C)[n+]1-c1cc[nH]n1	0.035 µM	0.017 µM	0.359 µM		
CCCc1cc(-c2ccccc2)cc(-c2ccccc2)[n+]1-c1ncc[nH]1	1.9 µM	5.76 µM	130 µM		
CC(C)c1cc(-c2ccccc2)cc(-c2ccccc2)[n+]1-c1nn[n-]n1	2.87 µM	10.1 µM	134 µM		
CCCCc1cc(-c2ccccc2)cc(CCCC)[n+]1-c1cc[nH]n1	1.76 µM	2.59 µM	140 µM		
CCCCc1cc(-c2ccccc2)cc(-c2ccccc2)[n+]1-c1nn[n-]n1	10.5 µM	> 50 µM	> 150 µM		
CCCc1cc(-c2ccccc2)cc(CCC)[n+]1-c1nn[n-]n1	2.12 µM	1.55 µM	136 µM		
Cc1cc(-c2ccccc2)cc(C)[n+]1-c1nn[n-]n1	0.076 µM	0.063 µM	1.39 µM		
CC(C)c1cc(-c2ccccc2)cc(C(C)C)[n+]1-c1ncc[nH]1.[O-][Cl+3]([O-])([O-])[O-]	0.012 µM	0.006 µM	0.095 µM	298%	256%
CCCCc1cc(-c2ccccc2)cc(CCCC)[n+]1-c1ncc[nH]1	0.651 µM	1.89 µM	86 µM		
c1ccc(-c2cc(-c3ccccc3)[n+](-c3nn[n-]n3)c(-c3ccccc3)c2)cc1	41 µM	> 50 µM	> 150 µM		
Cc1cc(C)[n+](-c2ncc[nH]2)c(C)c1	0.036 µM	0.021 µM	0.347 µM		
Cc1c2cc(c(C)[n+]1-c1cc[nH]n1)CCCCCCCCC2	0.037 µM	0.033 µM	0.412 µM		
Cc1cc(C(C)C)[n+](-c2cc[nH]n2)c(C(C)C)c1	0.038 µM	0.016 µM	0.264 µM		
Cc1cc(C)[n+](-c2cc[nH]n2)c(C)c1C	0.049 µM	0.038 µM	0.457 µM		
CCCc1cc(-c2ccccc2)cc(CCC)[n+]1-c1ncc[nH]1	0.247 µM	0.62 µM	48 µM		

SMILES	KA [1]	KA [2]	KA [3]	CA activity (Homo sapiens [4])	CA activity (Homo sapiens [5])
CCCc1cc(-c2ccccc2)cc(-c2ccccc2)[n+]1-c1nn[n-]n1	4.21 µM	15.5 µM	> 150 µM		
CCc1cc(-c2ccccc2)cc(CC)[n+]1-c1ncc[nH]1	0.018 µM	0.009 µM	0.144 µM		
Cc1cc(-c2ccccc2)cc(-c2ccccc2)[n+]1-c1nn[n-]n1	1.1 µM	5.24 µM	108 µM		
CCc1cc(-c2ccccc2)cc(CC)[n+]1-c1cc[nH]n1	0.027 µM	0.015 µM	0.306 µM		
c1ccc(-c2cc(-c3ccccc3)[n+](-c3cc[nH]n3)c(-c3ccccc3)c2)cc1	32 µM	> 50 µM	> 150 µM		
Cc1cc(C)[n+](-c2cc[nH]n2)c(C)c1	0.052 µM	0.045 µM	0.48 µM		
CCCCc1cc(-c2ccccc2)cc(-c2ccccc2)[n+]1-c1ncc[nH]1	2.4 µM	9.55 µM	130 µM		
CC(C)c1cc(-c2ccccc2)cc(C(C)C)[n+]1-c1nn[n-]n1	0.05 µM	0.012 µM	1.15 µM	212%	173%
c1ccc(-c2cc(-c3ccccc3)[n+](-c3ncc[nH]3)c(-c3ccccc3)c2)cc1	15 µM	> 50 µM	> 150 µM		
Cc1cc(-c2ccccc2)cc(C)[n+]1-c1ncc[nH]1.[O-][Cl+3]([O-])([O-])[O-]	0.021 µM	0.013 µM	0.153 µM	233%	192%
CCc1cc(-c2ccccc2)cc(-c2ccccc2)[n+]1-c1ncc[nH]1	1.05 µM	2.56 µM	84 µM		
Cc1cc(-c2ccccc2)cc(-c2ccccc2)[n+]1-c1ncc[nH]1	0.303 µM	1.24 µM	62 µM		
CCc1cc(-c2ccccc2)cc(-c2ccccc2)[n+]1-c1cc[nH]n1	2.34 µM	3.41 µM	118 µM		
CCc1cc(-c2ccccc2)cc(-c2ccccc2)[n+]1-c1nn[n-]n1	3.05 µM	12.5 µM	140 µM		
Cc1cc(C)[n+](-c2cc[nH]n2)c(-c2ccccc2)c1	0.875 µM	1.68 µM	83 µM		
CC(C)c1cc(-c2ccccc2)cc(C(C)C)[n+]1-c1cc[nH]n1.[O-][Cl+3]([O-])([O-])[O-]	0.021 µM	0.008 µM	0.155 µM	234%	189%
CC(C)c1cc(-c2ccccc2)cc(-c2ccccc2)[n+]1-c1cc[nH]n1	2.5 µM	5.29 µM	130 µM		
CCCc1cc(-c2ccccc2)cc(-c2ccccc2)[n+]1-c1cc[nH]n1	2.78 µM	8.23 µM	135 µM		
Cc1cc(-c2ccccc2)cc(-c2ccccc2)[n+]1-c1cc[nH]n1	0.64 µM	1.85 µM	96 µM		
CC(C)c1cc(-c2ccccc2)cc(-c2ccccc2)[n+]1-c1ncc[nH]1	1.54 µM	3.14 µM	107 µM		
Cc1c2cc(c(C)[n+]1C1=NCC=N1)CCCCCCCCC2	0.022 µM	0.02 µM	0.305 µM		

Reference: ChEMBL document CHEMBL1135812, “Carbonic anhydrase activators: design of high affinity isozymes I, II, and IV activators, incorporating tri-/tetrasubstituted-pyridinium-azole moieties” (2002)
